Among all 2,500 compounds or so, about 1,200 (48%) were called active. So high a share suggests a set chosen from earlier hits. The list shows a part of the results. A number with no mark means an inactive call.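 How the source made its calls: active means mean activation above the low control average plus 3 SD, as set in the primary screen (cut at about 12% in these data); inactive means the rest.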
These molecules were tested against Troponin I, cardiac muscle (Homo sapiens) + Troponin T, cardiac muscle (Homo sapiens) + Troponin C, slow skeletal and cardiac muscles (Homo sapiens) (UniProt P19429+P45379+P63316) (assay: cardiac RTF calcium sensitivity activators, confirmation, biochemical, IANBD-TnC fluorescence, triplicate (AID 504383;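 further: 0% = DMSO at 0.472 mM calcium and 100% = DMSO at 2.9 mM calcium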)). Conditions: IANBD-labeled cardiac RTF, Ca2+ sensitivity fluorescence; at 7.2 µM; hits give high values; scaled from EC20 to saturating calcium; tested at EC20 calcium, 0.472 mM.
Procedure, shortened: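 Material: labelled regulated thin filaments; Reagent: 0.472 mM calcium; Incubation: 15 min compound incubation with filaments at 25 °C; Detection: filament fluorescence intensity; Evaluation: fluorescence increase normalised to calcium controls; Benchmarks: low control EC20 calcium, high control EC100 calcium.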
With `C=C1CCN([C@@H](Cc2ccccc2)C(=O)O)S(=O)(=O)c2ccccc21` the activation was 15.6% (active). `CCCCc1ccc(NC(=O)N2CCNC(=O)C2CC(=O)Nc2ccsc2C(=O)OC)cc1` (stereo not given) gave an activation of 5.97%. With `CCOc1ccccc1N1CCN(CC(=O)c2c(N)n(C)c(=O)n(C)c2=O)CC1` the activation was 14.9% (active). `COC(=O)N/N=C/c1cccnc1` showed an activation of 2.85%. `COC(=O)Cn1cc(/C=C/c2cc[n+](C)cc2)c2ccccc21` was tested, and the activation was 16.8% (active). With `COC(=O)c1cnn2c(C(F)(F)F)cc(-c3ccco3)nc12` the activation was 4.76%. With `NC(=O)C1(NC(=O)[C@@H]2CC3(CC(c4cccc(NC(=O)[C@@H]5CCC(=O)N5)c4)=NO3)CN2C(=O)c2ccccc2)CC1` (stereo not given in full) the activation was 9.17%. In the case of `COc1ccc(-n2c(O)c(/C=N/NS(=O)(=O)c3ccc(C)c([N+](=O)[O-])c3)c3ccccc3c2=O)cc1OC`, the activation is reported as 3.31%. For `CC(=O)Nc1ccc(SCC(=O)NNC(=O)CN(C)S(=O)(=O)c2ccc(C)cc2)cc1`, the activation was 98% (active). With `Cc1nc2oc(C(=O)c3ccccc3)c(N)c2c2c1COC(C)(C)C2` the activation was 744% (active). `CCO/C=C1\N=C(c2ccc(F)cc2)OC1=O` was tested, and the activation was 4.72%. With `O=C(CCSc1ccccc1)N1CCN(C(=O)c2ccco2)CC1` the activation was 135% (active). Work on `CC(=O)N1CCCc2cc(S(=O)(=O)N3CCCC(C(=O)Nc4cccc(C)c4)C3)ccc21` (stereo not given) yielded an activation of 8.68%. `COc1cc(OC)c(C(=O)NC2CCCCCC2)cc1OC` was tested, and the activation was -0.45%. For `O=C(O)CCC(=O)NNC(=O)c1ccc(-c2ccccc2)cc1`, the activation was 104% (active). In the case of `CC(=O)Oc1ccc2c(c1)Oc1cc(OC(C)=O)ccc1C21OC(=O)c2ccccc21`, the activation is reported as 49.7% (active). With `COc1ccc(N2CCN(C(=O)Cn3nnc(-c4ccccc4N)n3)CC2)cc1` the activation was 46.5% (active). With `CC(OC(=O)/C(C#N)=C/c1ccc(N(C)C)cc1)C(=O)N(C)Cc1ccccc1` (stereo not given) the activation was 18.4% (active). In the case of `CCCc1cc(=O)oc2c3c(cc(OCC(=O)N[C@@H](CSC)C(=O)O)c12)OC(C)(C)CC3`, the activation is reported as 42% (active). In the case of `CCOCCCn1c(=NC(=O)c2cccs2)c(C#N)cc2c(=O)n3cccc(C)c3nc21`, the activation is reported as 19% (active). Work on `Cc1[nH]c(=O)c(C#N)c(C)c1Cl` yielded an activation of 9.65%. In the case of `COc1ccc(CNc2oc(COc3ccccc3)nc2C#N)cc1`, the activation is reported as 62.4% (active). `O=S(=O)([N-]c1nc2ccccc2nc1-[n+]1ccc(-c2ccncc2)cc1)c1ccccc1` was tested, and the activation was 4.89%. `COc1ccc(S(=O)(=O)Nc2cc(C)on2)cc1` was tested, and the activation was 57.2% (active). Work on `CCCC[C@H]1COCCS(=O)(=O)N1Cc1ccc(F)cc1` yielded an activation of 0.38%. For `O=C(NC1CCCCC1)c1cccc2c1C(=O)c1ccc(N3CCCC3)cc1S2(=O)=O`, the activation was 87.8% (active). With `Cc1cc(C)n2nc(SCC(=O)N(C)Cc3ccccc3)nc2n1` the activation was -3.59%. With `Cc1cc(S(=O)(=O)Nc2c(C)nn(C)c2C)c(Cl)cc1Cl` the activation was 10.6%. `O=C(NN1C(=O)/C(=C/c2ccc(O)cc2)SC1=S)c1ccccc1O` showed an activation of 9.61%. In the case of `CCCC(NC(=O)CCc1c(C)c2cc3c(-c4ccccc4)coc3cc2oc1=O)C(=O)O` (stereo not given), the activation is reported as 181% (active).
